Series [1] concerns the target T1, cGMP-dependent 3',5'-cyclic phosphodiesterase (Rattus norvegicus) (UniProt Q01062).
T1 sequence (whole entry): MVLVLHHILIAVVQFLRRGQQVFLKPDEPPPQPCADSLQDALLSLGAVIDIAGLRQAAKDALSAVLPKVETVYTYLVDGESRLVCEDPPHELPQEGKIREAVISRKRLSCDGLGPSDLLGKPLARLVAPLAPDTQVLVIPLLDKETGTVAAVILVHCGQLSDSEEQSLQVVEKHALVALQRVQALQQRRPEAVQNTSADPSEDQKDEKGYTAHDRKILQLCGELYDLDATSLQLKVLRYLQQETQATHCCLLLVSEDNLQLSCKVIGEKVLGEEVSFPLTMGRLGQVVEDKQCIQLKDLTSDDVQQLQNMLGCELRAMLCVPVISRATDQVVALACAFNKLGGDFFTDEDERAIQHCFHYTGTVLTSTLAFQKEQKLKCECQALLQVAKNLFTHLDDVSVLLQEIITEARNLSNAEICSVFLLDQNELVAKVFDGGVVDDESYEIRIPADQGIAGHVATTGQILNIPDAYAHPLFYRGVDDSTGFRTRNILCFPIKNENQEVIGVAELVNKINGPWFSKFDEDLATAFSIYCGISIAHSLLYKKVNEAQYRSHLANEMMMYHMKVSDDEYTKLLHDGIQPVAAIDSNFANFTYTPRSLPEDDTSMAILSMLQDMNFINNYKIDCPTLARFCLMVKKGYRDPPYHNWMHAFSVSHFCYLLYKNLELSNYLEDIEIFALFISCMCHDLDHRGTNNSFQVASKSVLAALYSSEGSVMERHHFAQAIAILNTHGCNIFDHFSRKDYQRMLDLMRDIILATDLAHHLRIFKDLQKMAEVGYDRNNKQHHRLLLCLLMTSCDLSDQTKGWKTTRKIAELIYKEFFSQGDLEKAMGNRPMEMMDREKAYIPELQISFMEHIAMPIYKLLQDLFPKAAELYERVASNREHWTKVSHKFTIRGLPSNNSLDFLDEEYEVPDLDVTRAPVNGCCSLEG
Nature of the series: Inhibition of rat PDE2A expressed in baculovirus infected Sf9 cells at 100 nM using iFl-cAMP/iFl-cGMP as substrate by mobility shift assay relative to control.

Series [2] can be described thus: Intrinsic clearance in human liver microsomes in presence of NADP/G6P/G6P dehydrogenase/MgCl2 by LC/MS analysis. Conditions: read-out: CLH. It counts as ADME, microsome. The essentials: (§1)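 Phase-1 liver microsomal stability assay for the named species, with intrinsic clearance reported in µl x min^-1 x mg^-1.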
For series [3], the target named is High affinity cAMP-specific and IBMX-insensitive 3',5'-cyclic phosphodiesterase 8A (Homo sapiens) (UniProt O60658). Nature of the series: Inhibition of recombinant full length human N-terminal GST-tagged PDE8A1 expressed in baculovirus infected Sf9 cells at 100 nM using iFl-cAMP/iFl-cGMP as substrate by mobility shift assay relative to control.
For series [4], the target named is cGMP-inhibited 3',5'-cyclic phosphodiesterase 3B (Homo sapiens) (UniProt Q13370). Nature of the series: Inhibition of recombinant human N-terminal GST-tagged PDE3B (592 to end residues) expressed in baculovirus infected Sf9 cells at 100 nM using iFl-cAMP/iFl-cGMP as substrate by mobility shift assay relative to control.
The target of series [5] is T2, Dual specificity calcium/calmodulin-dependent 3',5'-cyclic nucleotide phosphodiesterase 1C (Homo sapiens, UniProt Q14123). As to the kind of experiment: Inhibition of Ca2+/calmodulin-induced full-length recombinant human N-terminal GST-tagged PDE1C expressed in baculovirus infected Sf9 insect cells using cAMP as substrate pretreated for 10 mins followed by substrate addition and measured after 30 mins by kinase-Glo luminescence assay. In a few lines:
(§2)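 Selectivity screen run as a PDE-Glo enzymatic-activity luminescence assay, with IC50 values determined against each counter-screen PDE isoform.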

The target of series [6] is T3, High affinity cGMP-specific 3',5'-cyclic phosphodiesterase 9A (Homo sapiens, UniProt O76083). Nature of the series: Inhibition of recombinant full length human N-terminal GST-tagged PDE9A2 expressed in baculovirus infected Sf9 cells at 100 nM using iFl-cAMP/iFl-cGMP as substrate by mobility shift assay relative to control.
T3 sequence (O76083 whole entry): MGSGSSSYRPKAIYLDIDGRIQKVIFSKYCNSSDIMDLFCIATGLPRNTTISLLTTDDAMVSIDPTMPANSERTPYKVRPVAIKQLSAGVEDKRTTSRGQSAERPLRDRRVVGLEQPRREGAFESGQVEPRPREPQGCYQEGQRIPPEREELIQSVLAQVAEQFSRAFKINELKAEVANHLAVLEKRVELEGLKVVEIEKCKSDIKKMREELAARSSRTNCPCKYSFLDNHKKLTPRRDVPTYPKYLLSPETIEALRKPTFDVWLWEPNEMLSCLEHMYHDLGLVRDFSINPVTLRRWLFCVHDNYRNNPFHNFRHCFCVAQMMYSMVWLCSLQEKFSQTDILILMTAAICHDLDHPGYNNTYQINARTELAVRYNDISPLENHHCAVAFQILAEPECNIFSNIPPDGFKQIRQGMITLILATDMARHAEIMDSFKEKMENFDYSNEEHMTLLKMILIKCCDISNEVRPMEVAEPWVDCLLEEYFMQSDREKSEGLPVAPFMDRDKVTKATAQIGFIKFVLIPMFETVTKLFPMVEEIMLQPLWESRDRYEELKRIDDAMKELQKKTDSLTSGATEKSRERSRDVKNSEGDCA
The nature of series [7]: Intrinsic clearance in rat liver microsomes in presence of NADP/G6P/G6P dehydrogenase/MgCl2 by LC/MS analysis. It counts as ADME, microsome. Conditions: read-out: CLH. In a few lines:
as §1

The target of series [8] is cGMP-specific 3',5'-cyclic phosphodiesterase (Homo sapiens) (UniProt O76074). As to the kind of experiment: Inhibition of PDE5A1 (unknown origin) at 100 nM using iFl-cAMP/iFl-cGMP as substrate by mobility shift assay relative to control.
For series [9], the target named is High affinity 3',5'-cyclic-AMP phosphodiesterase 7A (Homo sapiens) (UniProt Q13946). As to the kind of experiment: Inhibition of PDE7A (unknown origin) at 100 nM using iFl-cAMP/iFl-cGMP as substrate by mobility shift assay relative to control.
Sequence of High affinity 3',5'-cyclic-AMP phosphodiesterase 7A (Homo sapiens) (Q13946 whole entry): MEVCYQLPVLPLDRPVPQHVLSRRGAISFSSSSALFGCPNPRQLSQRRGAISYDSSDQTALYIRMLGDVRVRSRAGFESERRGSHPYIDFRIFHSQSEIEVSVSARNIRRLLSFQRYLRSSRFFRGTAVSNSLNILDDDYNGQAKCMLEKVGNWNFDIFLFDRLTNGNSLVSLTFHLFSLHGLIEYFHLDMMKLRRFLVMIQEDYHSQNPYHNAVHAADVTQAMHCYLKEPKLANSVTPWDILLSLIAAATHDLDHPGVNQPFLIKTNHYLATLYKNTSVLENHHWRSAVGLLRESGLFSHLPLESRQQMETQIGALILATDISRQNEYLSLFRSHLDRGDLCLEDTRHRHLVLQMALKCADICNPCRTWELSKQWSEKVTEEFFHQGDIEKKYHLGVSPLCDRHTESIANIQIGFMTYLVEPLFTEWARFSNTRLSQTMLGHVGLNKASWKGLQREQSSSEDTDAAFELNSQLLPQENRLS
Series [10] deals with Cone cGMP-specific 3',5'-cyclic phosphodiesterase subunit alpha' (Homo sapiens) (UniProt P51160). Nature of the series: Inhibition of PDE6C (unknown origin) at 100 nM using iFl-cAMP/iFl-cGMP as substrate by mobility shift assay relative to control.
Sequence of Cone cGMP-specific 3',5'-cyclic phosphodiesterase subunit alpha' (Homo sapiens) (P51160 whole entry, the tested form may be a part): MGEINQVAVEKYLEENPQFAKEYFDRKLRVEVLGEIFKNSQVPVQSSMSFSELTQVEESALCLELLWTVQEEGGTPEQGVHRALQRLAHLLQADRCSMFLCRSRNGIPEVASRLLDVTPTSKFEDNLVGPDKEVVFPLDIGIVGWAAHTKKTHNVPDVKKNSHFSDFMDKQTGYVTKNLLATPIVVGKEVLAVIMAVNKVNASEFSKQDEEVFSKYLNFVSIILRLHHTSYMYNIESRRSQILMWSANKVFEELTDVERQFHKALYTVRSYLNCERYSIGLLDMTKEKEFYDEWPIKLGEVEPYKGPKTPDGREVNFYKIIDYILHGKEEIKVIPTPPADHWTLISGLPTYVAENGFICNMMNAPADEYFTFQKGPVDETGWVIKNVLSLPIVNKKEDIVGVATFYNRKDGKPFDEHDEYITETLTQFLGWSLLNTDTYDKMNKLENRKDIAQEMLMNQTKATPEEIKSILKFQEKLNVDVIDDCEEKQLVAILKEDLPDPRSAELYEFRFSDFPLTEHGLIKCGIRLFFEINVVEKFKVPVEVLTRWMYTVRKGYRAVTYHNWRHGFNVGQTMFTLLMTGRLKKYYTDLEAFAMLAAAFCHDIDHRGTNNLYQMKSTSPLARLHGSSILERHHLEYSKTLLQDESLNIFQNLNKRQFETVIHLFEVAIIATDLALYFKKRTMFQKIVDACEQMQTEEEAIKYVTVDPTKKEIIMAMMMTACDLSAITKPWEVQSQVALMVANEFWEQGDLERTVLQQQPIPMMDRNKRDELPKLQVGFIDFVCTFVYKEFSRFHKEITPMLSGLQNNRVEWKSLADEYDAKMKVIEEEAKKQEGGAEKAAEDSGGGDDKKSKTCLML
For series [11], the target named is T4, cAMP and cAMP-inhibited cGMP 3',5'-cyclic phosphodiesterase 10A (Homo sapiens, UniProt Q9Y233). Nature of the series: Inhibition of recombinant human N-terminal GST-tagged PDE10A1 ( 2 to 789 residues) expressed in baculovirus infected Sf9 cells at 100 nM using iFl-cAMP/iFl-cGMP as substrate by mobility shift assay relative to control.
T4 sequence (Q9Y233 whole entry, the tested form may be a part): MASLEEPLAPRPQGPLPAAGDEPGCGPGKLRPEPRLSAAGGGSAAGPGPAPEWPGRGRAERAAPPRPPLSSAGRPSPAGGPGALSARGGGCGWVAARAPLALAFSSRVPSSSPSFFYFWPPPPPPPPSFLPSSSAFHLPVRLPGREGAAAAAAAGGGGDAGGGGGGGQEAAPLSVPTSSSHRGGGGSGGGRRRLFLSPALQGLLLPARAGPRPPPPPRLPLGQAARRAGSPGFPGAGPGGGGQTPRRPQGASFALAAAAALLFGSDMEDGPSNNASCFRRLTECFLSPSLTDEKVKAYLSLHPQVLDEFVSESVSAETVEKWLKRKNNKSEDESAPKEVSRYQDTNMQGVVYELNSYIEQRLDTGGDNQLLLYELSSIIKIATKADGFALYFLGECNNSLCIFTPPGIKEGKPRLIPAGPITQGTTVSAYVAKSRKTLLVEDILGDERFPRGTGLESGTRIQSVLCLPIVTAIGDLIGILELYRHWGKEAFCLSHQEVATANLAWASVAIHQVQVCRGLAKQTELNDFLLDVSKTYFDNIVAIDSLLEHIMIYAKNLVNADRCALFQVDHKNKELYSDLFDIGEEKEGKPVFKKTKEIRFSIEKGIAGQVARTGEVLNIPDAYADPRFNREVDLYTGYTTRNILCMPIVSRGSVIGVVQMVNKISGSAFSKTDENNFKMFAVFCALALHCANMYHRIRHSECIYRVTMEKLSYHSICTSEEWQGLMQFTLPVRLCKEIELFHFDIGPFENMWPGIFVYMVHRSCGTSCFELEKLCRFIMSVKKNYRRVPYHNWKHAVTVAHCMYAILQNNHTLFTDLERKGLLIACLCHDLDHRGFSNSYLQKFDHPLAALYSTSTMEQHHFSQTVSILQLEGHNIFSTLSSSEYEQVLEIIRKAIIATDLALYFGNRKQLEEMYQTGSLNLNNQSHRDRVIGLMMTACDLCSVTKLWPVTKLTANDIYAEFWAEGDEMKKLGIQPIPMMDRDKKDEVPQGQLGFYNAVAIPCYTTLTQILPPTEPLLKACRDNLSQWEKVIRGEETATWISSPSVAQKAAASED
Series [12] addresses T4, cAMP and cAMP-inhibited cGMP 3',5'-cyclic phosphodiesterase 10A. As to the kind of experiment: Inhibition of Ca2+/calmodulin-induced recombinant human full length N-terminal GST-tagged PDE10A1 expressed in baculovirus infected Sf9 cells using cAMP as substrate pretreated for 10 mins followed by substrate addition and measured after 40 mins by kinase-Glo luminescence assay. To be noted: read-out: IC50.

The target in series [13] is T3, High affinity cGMP-specific 3',5'-cyclic phosphodiesterase 9A. As to the kind of experiment: Inhibition of Ca2+/calmodulin-induced recombinant human full length N-terminal GST-tagged PDE9A2 expressed in baculovirus infected Sf9 cells using cGMP as substrate pretreated for 10 mins followed by substrate addition and measured after 60 mins by kinase-Glo luminescence assay. The essentials:
as §2

The target of series [14] is Dual 3',5'-cyclic-AMP and -GMP phosphodiesterase 11A (Mus musculus) (UniProt P0C1Q2). As to the kind of experiment: Inhibition of recombinant mouse N-terminal GST-tagged PDE11A (2 to 933 residues) expressed in baculovirus infected Sf9 cells at 100 nM using iFl-cAMP/iFl-cGMP as substrate by mobility shift assay relative to control.
Series [15] can be described thus: Intrinsic clearance in dog liver microsomes in presence of NADP/G6P/G6P dehydrogenase/MgCl2 by LC/MS analysis. It counts as ADME, Canis lupus familiaris, microsome. To be noted: read-out: CLH. In a few lines:
as §1

Series [16] concerns the target T2, Dual specificity calcium/calmodulin-dependent 3',5'-cyclic nucleotide phosphodiesterase 1C. Nature of the series: Inhibition of recombinant human N-terminal GST-tagged PDE1C (2 to 634 residues) expressed in baculovirus infected Sf9 cells at 100 nM using iFl-cAMP/iFl-cGMP as substrate by mobility shift assay relative to control.
Series [17] is described as follows: Intrinsic clearance in mouse liver microsomes in presence of NADP/G6P/G6P dehydrogenase/MgCl2/metabolic phase 2 co-factor by LC/MS analysis. To be noted: read-out: CLH. It counts as ADME, microsome. In a few lines: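 Mouse liver microsomes incubated with both phase 1 and phase 2 co-factors, with intrinsic clearance expressed in µl x min^-1 x mg^-1.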
The target of series [18] is 3',5'-cyclic-AMP phosphodiesterase 4B (Homo sapiens) (UniProt Q07343). As to the kind of experiment: Inhibition of recombinant full length human N-terminal GST-tagged PDE4B1 expressed in baculovirus infected Sf9 cells at 100 nM using iFl-cAMP/iFl-cGMP as substrate by mobility shift assay relative to control.
Sequence of 3',5'-cyclic-AMP phosphodiesterase 4B (Homo sapiens) (Q07343 whole entry): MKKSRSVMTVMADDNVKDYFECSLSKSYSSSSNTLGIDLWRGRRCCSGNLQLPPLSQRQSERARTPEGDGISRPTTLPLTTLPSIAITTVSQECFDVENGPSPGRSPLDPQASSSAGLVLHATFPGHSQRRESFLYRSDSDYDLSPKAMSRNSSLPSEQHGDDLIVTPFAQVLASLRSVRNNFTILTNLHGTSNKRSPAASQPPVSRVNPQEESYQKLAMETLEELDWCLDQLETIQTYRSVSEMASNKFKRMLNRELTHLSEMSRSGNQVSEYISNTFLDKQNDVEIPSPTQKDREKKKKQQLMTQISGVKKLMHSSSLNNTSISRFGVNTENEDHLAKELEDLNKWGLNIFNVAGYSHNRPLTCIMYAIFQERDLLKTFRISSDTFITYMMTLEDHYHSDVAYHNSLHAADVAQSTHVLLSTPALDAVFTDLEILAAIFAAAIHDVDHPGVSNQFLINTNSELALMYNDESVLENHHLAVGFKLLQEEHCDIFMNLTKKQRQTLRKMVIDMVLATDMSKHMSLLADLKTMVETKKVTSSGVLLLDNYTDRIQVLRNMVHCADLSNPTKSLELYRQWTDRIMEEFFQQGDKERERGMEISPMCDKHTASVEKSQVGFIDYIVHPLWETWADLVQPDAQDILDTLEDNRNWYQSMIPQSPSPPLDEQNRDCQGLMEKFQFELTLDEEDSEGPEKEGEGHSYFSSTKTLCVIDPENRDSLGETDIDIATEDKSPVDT
A short description of series [19]: Intrinsic clearance in rat liver microsomes. It is filed as ADME, microsome.
Series [20] addresses T4, cAMP and cAMP-inhibited cGMP 3',5'-cyclic phosphodiesterase 10A. As to the kind of experiment: Inhibition of PDE10 (unknown origin).

pIC50: −log10 of the molar value. Bounds are passed on as bounds.

T2 sequence (Q14123 whole entry, canonical isoform): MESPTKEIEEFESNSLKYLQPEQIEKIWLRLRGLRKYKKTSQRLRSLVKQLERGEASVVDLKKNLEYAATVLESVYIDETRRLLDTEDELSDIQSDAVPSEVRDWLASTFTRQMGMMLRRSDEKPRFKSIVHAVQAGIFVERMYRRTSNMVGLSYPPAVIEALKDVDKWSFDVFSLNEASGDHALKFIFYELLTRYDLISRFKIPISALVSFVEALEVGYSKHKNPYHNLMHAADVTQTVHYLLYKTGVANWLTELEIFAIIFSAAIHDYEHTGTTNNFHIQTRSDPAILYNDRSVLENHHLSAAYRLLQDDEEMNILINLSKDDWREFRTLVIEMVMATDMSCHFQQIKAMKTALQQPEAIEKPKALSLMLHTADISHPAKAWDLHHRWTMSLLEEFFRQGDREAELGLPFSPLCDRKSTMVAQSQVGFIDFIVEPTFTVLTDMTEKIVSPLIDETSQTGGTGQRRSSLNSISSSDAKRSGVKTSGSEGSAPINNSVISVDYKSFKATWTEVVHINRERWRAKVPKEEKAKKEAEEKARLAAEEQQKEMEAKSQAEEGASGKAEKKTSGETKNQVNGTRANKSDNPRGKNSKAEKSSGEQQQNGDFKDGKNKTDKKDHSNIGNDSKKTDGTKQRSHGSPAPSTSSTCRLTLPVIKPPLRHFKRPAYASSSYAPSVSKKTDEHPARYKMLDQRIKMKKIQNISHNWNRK

As to `Cc1ncc(C)n2nc(-c3ccn4cc(-c5ccccc5)nc4n3)nc12`, the inhibition was 9% in series [1]; -1% in [3]; 7% in [4]; -3% in series [6]; 6% in series [8]; 26% in series [9]. Moreover, the inhibition in series [10] is 18%; in series [11], 98%; in series [14], 9%; in series [16], 5%; in [18] it was 4%. The microsomal CLint in series [2] worked out at 1.8 µL/min/mg; in [7], 5.6 µL/min/mg; in [15] it was 7.4 µL/min/mg; in series [17], 0.6 µL/min/mg. Further, the values for the pIC50 in series [5], in [12] and in series [13] were < 5.00, 7.46 and < 5.00, respectively.
As to `Cc1ncc(C)n2nc(-c3ccn4cc(-c5ccccc5)nc4c3)nc12`, the microsomal CLint in series [2] is 11.6 µL/min/mg; in series [7], 68.9 µL/min/mg; in series [15] it was 16.3 µL/min/mg; in series [17] it was 28.9 µL/min/mg. The CLH in series [19] came out at 68.8 µL/min/mg. In series [20], this compound had a pIC50 of 7.43.
For `COc1cccnc1-c1nc2ccc(-c3nc4c(C)ncc(C)n4n3)cc2[nH]1`, the microsomal CLint in [2] amounted to 0.7 µL/min/mg; in series [7], 5.4 µL/min/mg. The pIC50 in series [5] is < 5.00; in series [12], 7.40; in series [13], < 5.00.
As for `Cc1ncc(C)n2nc(-c3ccc4nc(-c5ccccc5)[nH]c4c3)nc12`, the inhibition in series [1] is 8%; in [3], -4%; in series [4], -3%; in [6] it was -7%; in series [8], 6%; in [9], 8%. Also, the inhibition was -3% in series [10]; 99% in series [11]; 8% in series [14]; 16% in series [16]; 3% in series [18].
Turning to `Cc1cc(C)n2c(Br)c(CSc3nc4ccccc4[nH]3)nc2n1`, in series [19], the CLH came out at 3.6 µL/min/mg. Also, in series [20], the pIC50 is 6.68.
For `Cc1cc(C)n2nc(CCc3nc(-c4ccccc4)cn3C)nc2n1` the same measures were 13 µL/min/mg and 7.17.

(Values after ChEMBL document CHEMBL4152287, “Synthesis and characterization of novel classes of PDE10A inhibitors - 1H-1,3-benzodiazoles and imidazo[1,2-a]pyrimidines” (Eur J Med Chem, 2018).)
